# Measured values taken from ChEMBL document CHEMBL1921722, “In vitro and in vivo evaluation of select kahalalide F analogs with antitumor and antifungal activities” (Bioorg Med Chem, 2011).
# pIC50: −log10 of the molar value.
# How the values were obtained:
# MDA-MB-231 = assay: Cytotoxicity against human MDA-MB-231 cells by sulforhodamine B assay; type: functional
# How it was run: (§1)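 NCI Developmental Therapeutics Program 60-cell-line human tumor panel screen, run at NCI. A single-concentration pre-screen was followed by a five-concentration dose-response in 10-fold steps. GI50 is the concentration that reduces growth of treated cells to half that of untreated control cells. TGI is the concentration that completely halts growth.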
# MCF7 [1] = assay: Cytotoxicity against human MCF7 cells by sulforhodamine B assay; type: functional
# KM12 = assay: Cytotoxicity against human KM12 cells assessed as cell growth at 80 uM by sulforhodamine B assay relative to control; type: functional; conditions: read-out: Activity
# UACC-257 = assay: Cytotoxicity against human UACC257 cells assessed as cell growth at 80 uM by sulforhodamine B assay relative to control; type: functional; conditions: read-out: Activity
# U-251 = assay: Cytotoxicity against human U251 cells assessed as cell growth at 800 nM by sulforhodamine B assay relative to control; type: functional; conditions: read-out: Activity
# Malme-3M [2] = assay: Cytotoxicity against human MALME-3M cells by sulforhodamine B assay; type: functional; how it was run: as §1
# HCC 2998 = assay: Cytotoxicity against human HCC2998 cells assessed as cell growth at 8 nM by sulforhodamine B assay relative to control; type: functional; conditions: read-out: Activity
# HCT-116 [3] = assay: Cytotoxicity against human HCT116 cells assessed as cell growth at 800 nM by sulforhodamine B assay relative to control; type: functional; conditions: read-out: Activity
# OVCAR-5 [4] = assay: Cytotoxicity against human OVCAR5 cells assessed as cell growth at 8 uM by sulforhodamine B assay relative to control; type: functional; conditions: read-out: Activity
# OVCAR-3 = assay: Cytotoxicity against human OVCAR3 cells assessed as cell growth at 8 uM by sulforhodamine B assay relative to control; type: functional; conditions: read-out: Activity
# NCI/ADR-RES = assay: Cytotoxicity against human NCI/ADR-RES cells assessed as cell growth at 8 nM by sulforhodamine B assay relative to control; type: functional; conditions: read-out: Activity
# [5] = system: Mycobacterium intracellulare; assay: Antimicrobial activity against Mycobacterium intracellular ATCC 23068 after 5 days by MABA assay; type: functional, organism-based; conditions: ATCC 23068, 120 h
# How it was run: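 M. intracellulare was tested by a modified Franzblau method. Samples were serially diluted in 20% DMSO/saline, run in duplicate, and inocula were adjusted by OD630. […] IC50 is 50% growth inhibition; MIC is the lowest concentration with no detectable growth.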
# NCI-H23 = assay: Cytotoxicity against human NCI-H23 cells by sulforhodamine B assay; type: functional; how it was run: as §1
# RPMI-8226 [6] = assay: Cytotoxicity against human RPMI8226 cells by sulforhodamine B assay; type: functional; how it was run: as §1
# SW-620 = assay: Cytotoxicity against human SW620 cells by sulforhodamine B assay; type: functional; how it was run: as §1
# HOP-62 [7] = assay: Cytotoxicity against human HOP62 cells assessed as cell growth at 8 nM by sulforhodamine B assay relative to control; type: functional; conditions: read-out: Activity
# SF-295 = assay: Cytotoxicity against human SF295 cells assessed as cell growth at 8 uM by sulforhodamine B assay relative to control; type: functional; conditions: read-out: Activity
# DU-145 [8] = assay: Cytotoxicity against human DU145 cells assessed as cell growth at 80 nM by sulforhodamine B assay relative to control; type: functional; conditions: read-out: Activity
# Malme-3M [9] = assay: Cytotoxicity against human MALME-3M cells assessed as cell growth at 8 uM by sulforhodamine B assay relative to control; type: functional; conditions: read-out: Activity
# A549 = assay: Cytotoxicity against human A549 cells assessed as cell growth at 800 nM by sulforhodamine B assay relative to control; type: functional; conditions: read-out: Activity
# How it was run: (§2)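 Run at NCI in the DTP 60-cell-line human tumor panel by standard procedure. Compounds were first screened at a single concentration, then tested at five tenfold-spaced concentrations. GI50 is the concentration reducing treated-cell growth to half that of untreated controls; TGI is the concentration completely halting growth.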
# HOP-92 = assay: Cytotoxicity against human HOP92 cells assessed as cell growth at 80 uM by sulforhodamine B assay relative to control; type: functional; conditions: read-out: Activity
# SK-MEL-28 [10] = assay: Cytotoxicity against human SK-MEL-28 cells by sulforhodamine B assay; type: functional; how it was run: as §1
# PC-3 = assay: Cytotoxicity against human PC3 cells assessed as cell growth at 8 nM by sulforhodamine B assay relative to control; type: functional; conditions: read-out: Activity
# HCT-116 [11] = assay: Cytotoxicity against human HCT116 cells by sulforhodamine B assay; type: functional
# How it was run: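 Run by the NCI Developmental Therapeutics Program on its 60-line human tumour cell panel using the standard procedure. Compounds went through a single-concentration prescreen first, and those active by NCI criteria went on to a five-concentration growth-inhibition test. GI50 is the concentration that cuts growth of treated cells to half that of untreated control cells.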
# ACHN [12] = assay: Cytotoxicity against human ACHN cells assessed as cell growth at 8 nM by sulforhodamine B assay relative to control; type: functional; conditions: read-out: Activity; how it was run: as §2
# ACHN [13] = assay: Cytotoxicity against human ACHN cells assessed as cell growth at 80 nM by sulforhodamine B assay relative to control; type: functional; conditions: read-out: Activity; how it was run: as §2
# T47D = assay: Cytotoxicity against human T47D cells assessed as cell growth at 80 nM by sulforhodamine B assay relative to control; type: functional; conditions: read-out: Activity
# OVCAR-5 [14] = assay: Cytotoxicity against human OVCAR5 cells assessed as cell growth at 800 nM by sulforhodamine B assay relative to control; type: functional; conditions: read-out: Activity
# SK-MEL-28 [15] = assay: Cytotoxicity against human SK-MEL-28 cells assessed as cell growth at 8 nM by sulforhodamine B assay relative to control; type: functional; conditions: read-out: Activity
# A498 = assay: Cytotoxicity against human A498 cells assessed as cell growth at 8 nM by sulforhodamine B assay relative to control; type: functional; conditions: read-out: Activity; how it was run: as §2
# HL-60(TB) = assay: Cytotoxicity against human HL-60(TB) cells assessed as cell growth at 8 nM by sulforhodamine B assay relative to control; type: functional; conditions: read-out: Activity
# UACC-62 [16] = assay: Cytotoxicity against human UACC62 cells assessed as cell growth at 8 nM by sulforhodamine B assay relative to control; type: functional; conditions: read-out: Activity
# SK-OV-3 [17] = assay: Cytotoxicity against human SKOV3 cells assessed as cell growth at 80 uM by sulforhodamine B assay relative to control; type: functional; conditions: read-out: Activity
# MCF7 [18] = assay: Cytotoxicity against human MCF7 cells assessed as cell growth at 8 uM by sulforhodamine B assay relative to control; type: functional; conditions: read-out: Activity
# RPMI-8226 [19] = assay: Cytotoxicity against human RPMI8226 cells assessed as cell growth at 80 uM by sulforhodamine B assay relative to control; type: functional; conditions: read-out: Activity
# DU-145 [20] = assay: Cytotoxicity against human DU145 cells assessed as cell growth at 8 uM by sulforhodamine B assay relative to control; type: functional; conditions: read-out: Activity; how it was run: as §2
# UACC-62 [21] = assay: Cytotoxicity against human UACC62 cells assessed as cell growth at 80 uM by sulforhodamine B assay relative to control; type: functional; conditions: read-out: Activity
# HOP-62 [22] = assay: Cytotoxicity against human HOP62 cells assessed as cell growth at 8 uM by sulforhodamine B assay relative to control; type: functional; conditions: read-out: Activity
# SK-OV-3 [23] = assay: Cytotoxicity against human SKOV3 cells assessed as cell growth at 80 nM by sulforhodamine B assay relative to control; type: functional; conditions: read-out: Activity
compound,measurement,setting,value
C/C=C1\NC(=O)[C@H](Cc2ccccc2)NC(=O)[C@@H](C(C)C)NC(=O)[C@@H]([C@@H](C)CC)NC(=O)[C@H](NC(=O)[C@H](NC(=O)[C@H](CCCNCc2ccc(N3CCOCC3)cc2)NC(=O)[C@H]2CCCN2C(=O)[C@H](NC(=O)[C@@H](NC(=O)[C@@H](NC(=O)[C@H](NC(=O)CCCC(C)C)C(C)C)[C@@H](C)O)C(C)C)C(C)C)[C@@H](C)CC)[C@@H](C)OC(=O)[C@H](C(C)C)NC1=O,GI50,MDA-MB-231,2.63 µM
same,LC50,MDA-MB-231,> 75.9 µM
same,TGI,MDA-MB-231; read-out: pTGI (converted),15.5 µM
same,GI50,MCF7 [1],1.45 µM
same,growth at 80 µM,KM12,9%
same,growth at 80 µM,UACC-257,-28%
same,growth at 0.8 µM,U-251,72%
same,GI50,Malme-3M [2],1.7 µM
same,TGI,Malme-3M [2]; read-out: pTGI (converted),3.16 µM
same,growth at 0.008 µM,HCC 2998,97%
same,growth at 0.8 µM,HCT-116 [3],104%
same,growth at 8 µM,OVCAR-5 [4],-74%
same,growth at 8 µM,OVCAR-3,-72%
same,growth at 0.008 µM,NCI/ADR-RES,104%
same,pIC50,[5],< 4.70
same,MBC,[5],> 20 µM
same,MIC,[5],> 20 µM
same,GI50,NCI-H23,1.55 µM
same,LC50,NCI-H23,6.31 µM
same,TGI,NCI-H23; read-out: pTGI (converted),3.09 µM
same,GI50,RPMI-8226 [6]; read-out: GI50,1.13 µM
same,TGI,RPMI-8226 [6]; read-out: TGI,2.51 µM
same,GI50,RPMI-8226 [6]; read-out: pGI50 (converted),1.12 µM
same,TGI,RPMI-8226 [6]; read-out: pTGI (converted),2.51 µM
same,GI50,SW-620,1.05 µM
same,TGI,SW-620; read-out: pTGI (converted),2.04 µM
same,growth at 0.008 µM,HOP-62 [7],104%
same,growth at 8 µM,SF-295,-40%
same,growth at 0.08 µM,DU-145 [8],89%
same,growth at 8 µM,Malme-3M [9],-71%
same,growth at 0.8 µM,A549,-40%
same,growth at 80 µM,HOP-92,-62%
same,GI50,SK-MEL-28 [10],1.38 µM
same,TGI,SK-MEL-28 [10]; read-out: pTGI (converted),2.57 µM
same,growth at 0.008 µM,PC-3,90%
same,GI50,HCT-116 [11],1.55 µM
same,LC50,HCT-116 [11],6.03 µM
same,TGI,HCT-116 [11]; read-out: pTGI (converted),3.09 µM
same,growth at 0.008 µM,ACHN [12],100%
same,growth at 0.08 µM,ACHN [13],102%
same,growth at 0.08 µM,T47D,89%
same,growth at 0.8 µM,OVCAR-5 [14],64%
same,growth at 0.008 µM,SK-MEL-28 [15],87%
same,growth at 0.008 µM,A498,96%
same,growth at 0.008 µM,HL-60(TB),94%
same,growth at 0.008 µM,UACC-62 [16],102%
same,growth at 80 µM,SK-OV-3 [17],-23%
same,growth at 8 µM,MCF7 [18],-53%
same,growth at 80 µM,RPMI-8226 [19],-29%
same,growth at 8 µM,DU-145 [20],-96%
same,growth at 80 µM,UACC-62 [21],-81%
same,growth at 8 µM,HOP-62 [22],-70%
same,growth at 0.08 µM,SK-OV-3 [23],101%
